According to ChEMBL document CHEMBL4373711, “Development of 3,5-Dinitrophenyl-Containing 1,2,4-Triazoles and Their Trifluoromethyl Analogues as Highly Efficient Antitubercular Agents Inhibiting Decaprenylphosphoryl-β-d-ribofuranose 2'-Oxidase” (J Med Chem, 2019):
In brackets after ≈: the same amount, converted by molar mass. Activity calls are given as the source filed them. The calls are words filed in the database; no cut-off is given here.

Tests used:
Pseudomonas aeruginosa = experiment: Antibacterial activity against Pseudomonas aeruginosa ATCC 27853 CCM 3955 at highest concentration measured after 24 to 48 hrs by alamar blue dye based broth microdilution assay; type: functional, organism-based
[1] = test system: Mycobacterium tuberculosis; experiment: Antimycobacterial activity against XDR Mycobacterium tuberculosis Praha 131 after 14 days; type: functional; details: Praha 131, 336 h
Procedure, shortened: (§1)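 M. tuberculosis strains (H37Rv and clinical MDR/XDR isolates) tested by microdilution in Šula's semisynthetic medium. Compounds were dissolved in DMSO and tested at 32 to 0.03 µM in twofold steps. Inoculum was a 1.0 McFarland suspension diluted 10-3. Plates were incubated at 37 °C and read at 14 and 21 days.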

Mycobacterium kansasii [2] = experiment: Antimycobacterial activity against Mycobacterium kansasii 6509/96 after 14 days; type: functional; details: 6509/96, 336 h
Procedure, shortened: (§2)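 Microdilution in Šula's semisynthetic medium; compounds in DMSO at 32–0.03 µM. Inoculum from 1.0 McFarland suspension diluted 10-4. […] Isoniazid and rifampicin as reference drugs.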

[3] = Cytotoxicity against human A431 cells assessed as cell viability at 30 uM after 48 hrs by CellTiter 96 aqueous one solution assay relative to control; type: cell-based, A-431; details: read-out: Activity
Procedure, shortened: (§3)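 HepG2 (DMEM, 10% FBS, 1 mM pyruvate) or A431 (DMEM, 10% FBS) seeded 10,000 cells/well, 24 h at 37 °C, 5% CO2, then 30 µM compound for 48 h. MTS reagent 60 min, absorbance 490 nm, background subtracted; 0.1% DMSO vehicle = 100%, 10% SDS = 0% viability.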

Staphylococcus aureus [4] = experiment: Antibacterial activity against methicillin-resistant Staphylococcus aureus subsp. aureus ATCC 43300 CCM 4750 at highest concentration measured after 24 to 48 hrs by alamar blue dye based broth microdilution assay; type: functional, organism-based
Mycobacterium kansasii [5] = experiment: Antimycobacterial activity against Mycobacterium kansasii CNCTC My 235/80 after 21 days; type: functional; details: CNCTC My 235/80, 504 h; procedure, shortened: as §2
[6] = test system: Staphylococcus epidermidis; experiment: Antibacterial activity against Staphylococcus epidermidis at highest concentration measured after 24 to 48 hrs by alamar blue dye based broth microdilution assay; type: functional, organism-based
Lichtheimia corymbifera = experiment: Antifungal activity against Lichtheimia corymbifera CCM 8077 at highest concentration measured after 24 to 48 hrs by alamar blue dye based broth microdilution assay; type: functional, organism-based
Mycobacterium kansasii [7] = experiment: Antimycobacterial activity against Mycobacterium kansasii CNCTC My 235/80 after 14 days; type: functional; details: CNCTC My 235/80, 336 h; procedure, shortened: as §2
Mycobacterium kansasii [8] = experiment: Antimycobacterial activity against Mycobacterium kansasii 6509/96 after 21 days; type: functional; details: 6509/96, 504 h; procedure, shortened: as §2
Staphylococcus aureus [9] = experiment: Antibacterial activity against Staphylococcus aureus subsp. aureus ATCC 29213 CCM 4223 at highest concentration measured after 24 to 48 hrs by alamar blue dye based broth microdilution assay; type: functional, organism-based
[10] = test system: Mycobacterium tuberculosis; experiment: Antimycobacterial activity against Mycobacterium tuberculosis H37Rv CNCTC My 331/88 after 21 days; type: functional; details: H37Rv CNCTC My 331/88, 504 h; procedure, shortened: as §1
Candida parapsilosis = experiment: Antifungal activity against Candida parapsilosis ATCC 22019 CCM 8260 at highest concentration measured after 24 to 48 hrs by alamar blue dye based broth microdilution assay; type: functional, organism-based
Mycobacterium kansasii [11] = experiment: Antimycobacterial activity against Mycobacterium kansasii 6509/96 after 7 days; type: functional; details: 6509/96, 168 h; procedure, shortened: as §2
[12] = test system: Trichophyton interdigitale; experiment: Antifungal activity against Trichophyton interdigitale ATCC 9533 CCM 8377 at highest concentration measured after 72 to 120 hrs by alamar blue dye based broth microdilution assay; type: functional
[13] = test system: Mycobacterium tuberculosis; experiment: Antimycobacterial activity against Mycobacterium tuberculosis H37Rv CNCTC My 331/88 after 14 days; type: functional; details: H37Rv CNCTC My 331/88, 336 h; procedure, shortened: as §1
[14] = Genotoxicity in Salmonella typhimurium TA100 at 30 uM in presence of rat liver S9 fraction by Ames test; type: toxicity, subcellular; details: salmonella enterica subsp. enterica serovar typhimurium, s9, 30 µM
Procedure, shortened: (§4)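 Microplate fluctuation Ames reverse-mutation test following kit instructions; TA98 detects frameshift and TA100 base-exchange mutations. Compound at 30 µM final with Aroclor-1254-induced rat liver S9 plus cofactors.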

Serratia marcescens = experiment: Antibacterial activity against Serratia marcescens at highest concentration measured after 24 to 48 hrs by alamar blue dye based broth microdilution assay; type: functional, organism-based
A-431 = experiment: Cytotoxicity against human A431 cells assessed as reduction in cell viability after 48 hrs by CellTiter 96 aqueous one solution assay; type: cell-based; details: A-431, 48 h
HepG2 = experiment: Cytotoxicity against human HepG2 cells assessed as reduction in cell viability after 48 hrs by CellTiter 96 aqueous one solution assay; type: cell-based; details: HepG2, 48 h
Mycobacterium avium [15] = experiment: Antimycobacterial activity against Mycobacterium avium CNCTC My 330/88 after 21 days; type: functional; details: CNCTC My 330/88, 504 h
Procedure, shortened: (§5)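 M. avium was tested by microdilution in Šula's semisynthetic medium, with compounds dissolved in DMSO and serially diluted from 1000 down to 1. Inoculum was a 1.0 McFarland suspension diluted 10-5. Plates were incubated at 37 °C and read at 14 and 21 days. […] Isoniazid and rifampicin served as standards.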

Pichia kudriavzevii = experiment: Antifungal activity against Candida krusei ATCC 6258 CCM8271 at highest concentration measured after 24 to 48 hrs by alamar blue dye based broth microdilution assay; type: functional, organism-based
Candida tropicalis = experiment: Antifungal activity against Candida tropicalis ATCC 750 CCM 8264 at highest concentration measured after 24 to 48 hrs by alamar blue dye based broth microdilution assay; type: functional, organism-based
Mycobacterium avium [16] = experiment: Antimycobacterial activity against Mycobacterium avium CNCTC My 330/88 after 14 days; type: functional; details: CNCTC My 330/88, 336 h; procedure, shortened: as §5
Escherichia coli = experiment: Antibacterial activity against Escherichia coli ATCC 25922 CCM 3954 at highest concentration measured after 24 to 48 hrs by alamar blue dye based broth microdilution assay; type: functional, organism-based
[17] = Cytotoxicity against human HepG2 cells assessed as cell viability at 30 uM after 48 hrs by CellTiter 96 aqueous one solution assay relative to control; type: cell-based; details: read-out: Activity; procedure, shortened: as §3
[18] = test system: Mycobacterium tuberculosis; experiment: Antimycobacterial activity against XDR Mycobacterium tuberculosis Praha 131 after 21 days; type: functional; details: Praha 131, 504 h; procedure, shortened: as §1
Aspergillus fumigatus = experiment: Antifungal activity against Aspergillus fumigatus ATCC 204305 at highest concentration measured after 24 to 48 hrs by alamar blue dye based broth microdilution assay; type: functional, organism-based
Candida albicans = experiment: Antifungal activity against Candida albicans ATCC 24433 CCM 8320 at highest concentration measured after 24 to 48 hrs by alamar blue dye based broth microdilution assay; type: functional, organism-based
Klebsiella pneumoniae = experiment: Antibacterial activity against Klebsiella pneumoniae at highest concentration measured after 24 to 48 hrs by alamar blue dye based broth microdilution assay; type: functional, organism-based
[19] = Genotoxicity in Salmonella typhimurium TA98 at 30 uM in presence of rat liver S9 fraction by Ames test; type: toxicity, subcellular; details: salmonella enterica subsp. enterica serovar typhimurium, s9, 30 µM; procedure, shortened: as §4
Aspergillus flavus = experiment: Antifungal activity against Aspergillus flavus CCM 8363 at highest concentration measured after 24 to 48 hrs by alamar blue dye based broth microdilution assay; type: functional, organism-based
Mycobacterium kansasii [20] = experiment: Antimycobacterial activity against Mycobacterium kansasii CNCTC My 235/80 after 7 days; type: functional; details: CNCTC My 235/80, 168 h; procedure, shortened: as §2
Enterococcus faecalis = experiment: Antibacterial activity against Enterococcus faecalis ATCC 29212 CCM 4224 at highest concentration measured after 24 to 48 hrs by alamar blue dye based broth microdilution assay; type: functional, organism-based
[21] = test system: Mycobacterium tuberculosis; experiment: Antitubercular activity against Mycobacterium tuberculosis H37Rv; type: functional

| Compound | Activity (Pseudomonas aeruginosa) | MIC99 [1] [µM] | MIC99 (Mycobacterium kansasii [2]) [µM] | viability at 48 h, 30 µM [3] [%] | Activity (Staphylococcus aureus [4]) | MIC99 (Mycobacterium kansasii [5]) [µM] | Activity [6] | Activity (Lichtheimia corymbifera) | MIC99 (Mycobacterium kansasii [7]) [µM] | MIC99 (Mycobacterium kansasii [8]) [µM] | Activity (Staphylococcus aureus [9]) | MIC99 [10] [µM] | Activity (Candida parapsilosis) | MIC99 (Mycobacterium kansasii [11]) [µM] | Activity [12] | MIC99 [13] [µM] | Activity [14] | Activity (Serratia marcescens) | IC50 (A-431) [µM] | Activity [19] | further results |
| --- | --- | --- | --- | --- | --- | --- | --- | --- | --- | --- | --- | --- | --- | --- | --- | --- | --- | --- | --- | --- | --- |
| O=[N+]([O-])c1cc(-c2nnc(SCc3ccc(Cl)c(Cl)c3)n2Cc2ccccc2)cc([N+](=O)[O-])c1 | inactive | 0.125 (≈ 0.0645 µg/mL) | 0.125 (≈ 0.0645 µg/mL) | 97 | inactive | 0.25 (≈ 0.129 µg/mL) | inactive | inactive | 0.25 (≈ 0.129 µg/mL) | 0.125 (≈ 0.0645 µg/mL) | inactive | 0.25 (≈ 0.129 µg/mL) | inactive | 0.06 (≈ 0.031 µg/mL) | inactive | 0.25 (≈ 0.129 µg/mL) | Non-Toxic | inactive | > 30 | Toxic | IC50 (HepG2): > 30 µM; MIC99 (Mycobacterium avium [15]): 62 µM (≈ 32 µg/mL); Activity (Pichia kudriavzevii): inactive; Activity (Candida tropicalis): inactive; MIC99 (Mycobacterium avium [16]): 62 µM (≈ 32 µg/mL); Activity (Escherichia coli): inactive; viability at 48 h, 30 µM [17]: 103%; MIC99 [18]: 0.25 µM (≈ 0.129 µg/mL); Activity (Aspergillus fumigatus): inactive; Activity (Candida albicans): inactive; Activity (Klebsiella pneumoniae): inactive; Activity (Aspergillus flavus): inactive; MIC99 (Mycobacterium kansasii [20]): 0.25 µM (≈ 0.129 µg/mL); Activity (Enterococcus faecalis): inactive |
| Nc1ccc2cc3ccccc3cc2c1 [2-AMINOANTHRACENE] |  |  |  |  |  |  |  |  |  |  |  |  |  |  |  |  | Toxic |  |  | Toxic |  |
| C[C@]1(COc2ccc(N3CCC(Oc4ccc(OC(F)(F)F)cc4)CC3)cc2)Cn2cc([N+](=O)[O-])nc2O1 |  |  |  |  |  |  |  |  |  |  |  |  |  |  |  |  |  |  |  |  | MIC [21]: 0.023 µM (≈ 0.0123 µg/mL) |
| O=[N+]([O-])c1cc(-c2nnc(SCc3ccc(Cl)cc3)n2Cc2ccccc2)cc([N+](=O)[O-])c1 | inactive | 0.125 (≈ 0.0602 µg/mL) | 0.125 (≈ 0.0602 µg/mL) | 95 | inactive | 0.5 (≈ 0.241 µg/mL) | inactive | inactive | 0.25 (≈ 0.12 µg/mL) | 0.125 (≈ 0.0602 µg/mL) | inactive | 0.25 (≈ 0.12 µg/mL) | inactive | 0.06 (≈ 0.0289 µg/mL) | inactive | 0.125 (≈ 0.0602 µg/mL) | Non-Toxic | inactive | > 30 | Toxic | IC50 (HepG2): > 30 µM; MIC99 (Mycobacterium avium [15]): 62 µM (≈ 29.9 µg/mL); Activity (Pichia kudriavzevii): inactive; Activity (Candida tropicalis): inactive; MIC99 (Mycobacterium avium [16]): 62 µM (≈ 29.9 µg/mL); Activity (Escherichia coli): inactive; viability at 48 h, 30 µM [17]: 105%; MIC99 [18]: 0.25 µM (≈ 0.12 µg/mL); Activity (Aspergillus fumigatus): inactive; Activity (Candida albicans): inactive; Activity (Klebsiella pneumoniae): inactive; Activity (Aspergillus flavus): inactive; MIC99 (Mycobacterium kansasii [20]): 0.125 µM (≈ 0.0602 µg/mL); Activity (Enterococcus faecalis): inactive |
| Cn1c(SCc2ccc(Cl)cc2)nnc1-c1cc([N+](=O)[O-])cc([N+](=O)[O-])c1 | inactive | 0.125 (≈ 0.0507 µg/mL) | 0.25 (≈ 0.101 µg/mL) | 85 | inactive | 0.5 (≈ 0.203 µg/mL) | inactive | inactive | 0.5 (≈ 0.203 µg/mL) | 0.5 (≈ 0.203 µg/mL) | inactive | 0.125 (≈ 0.0507 µg/mL) | inactive | 0.125 (≈ 0.0507 µg/mL) | inactive | 0.125 (≈ 0.0507 µg/mL) | Non-Toxic | inactive | > 30 | Non-Toxic | IC50 (HepG2): > 30 µM; MIC99 (Mycobacterium avium [15]): 8 µM (≈ 3.25 µg/mL); Activity (Pichia kudriavzevii): inactive; Activity (Candida tropicalis): inactive; MIC99 (Mycobacterium avium [16]): 8 µM (≈ 3.25 µg/mL); Activity (Escherichia coli): inactive; viability at 48 h, 30 µM [17]: 104%; MIC99 [18]: 0.125 µM (≈ 0.0507 µg/mL); Activity (Aspergillus fumigatus): inactive; Activity (Candida albicans): inactive; Activity (Klebsiella pneumoniae): inactive; Activity (Aspergillus flavus): inactive; MIC99 (Mycobacterium kansasii [20]): 0.25 µM (≈ 0.101 µg/mL); Activity (Enterococcus faecalis): inactive |
